The values below come from ChEMBL document CHEMBL2331506, “Design, synthesis, antiviral and cytostatic evaluation of novel isoxazolidine nucleotide analogues with a carbamoyl linker” (Bioorg Med Chem, 2013).

The source made the active and inactive calls. No rule for the calls is given here.

Data set [1] concerns Mammalian orthoreovirus 1. Nature of the data set: Antiviral activity against Reovirus 1 infected in african green monkey Vero cells assessed as reduction of virus-induced cytopathogenicity at 250 uM. Format: functional, organism-based. An outline of the steps: (§1)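 Confluent monolayers (HEL fibroblasts, Vero, or HeLa cells as listed) were infected with 100 CCID50 of virus in the presence of varying compound concentrations. Virus-induced cytopathicity or plaque formation was scored once cytopathicity was complete in untreated infected controls. EC50 was taken as the concentration reducing cytopathogenicity or plaque formation by 50%.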
Background: Damage to the host cells serves as the signal in cytopathic effect assays.

Data set [2] deals with Human respirovirus 3. Nature of the data set: Antiviral activity against Parainfluenza virus 3 infected in african green monkey Vero cells assessed as reduction of virus-induced cytopathogenicity at 250 uM. The data set is classed as functional, organism-based. An outline of the steps: as §1
Data set [3] concerns Sindbis virus. Nature of the data set: Antiviral activity against Sindbis virus infected in african green monkey Vero cells assessed as reduction of virus-induced cytopathogenicity at 250 uM. The data set is classed as functional, organism-based. In short, it runs like this: as §1
Data set [4] deals with MDCK. The data set can be described thus: Cytotoxicity against dog MDCK cells assessed as alteration of cell morphology up to 100 uM by microscopic analysis. Format: cell-based, Canis lupus familiaris. An outline of the steps:
(§2)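 Uninfected host-cell cultures were exposed to compound and examined by microscopy. Cytotoxicity was expressed as the minimum cytotoxic concentration (MCC) causing a microscopically detectable alteration of normal cell morphology.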

Data set [5] deals with HeLa. Nature of the data set: Cytotoxicity against human HeLa cells assessed as alteration of cell morphology up to 100 uM by microscopic analysis. The data set is classed as cell-based. In short, it runs like this: as §2
Data set [6] relates to Human alphaherpesvirus 1. Nature of the data set: Antiviral activity against Herpes simplex virus 1 KOS infected in human HEL cells assessed as reduction of virus-induced cytopathogenicity at 250 uM. Format: functional, organism-based. An outline of the steps:
as §1

Data set [7] deals with Coxsackievirus B4. Nature of the data set: Antiviral activity against Coxsackievirus B4 infected in african green monkey Vero cells assessed as reduction of virus-induced cytopathogenicity at 250 uM. The data set is classed as functional, organism-based. In short, it runs like this: as §1
The subject of data set [8] is Influenza A virus. The data set can be described thus: Antiviral activity against Influenza A virus H3N2 infected in dog MDCK cells assessed as reduction of virus-induced cytopathogenicity at 250 uM. The data set is classed as functional, organism-based. In short, it runs like this:
(§3)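 Confluent cell monolayers were infected with 100 CCID50 of virus while exposed to varying compound concentrations. Cytopathicity was scored once it was complete in untreated infected controls. EC50 was taken as the concentration that reduced virus-induced cytopathogenicity by 50%.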

Data set [9] has as its system Vesicular stomatitis virus. Nature of the data set: Antiviral activity against Vesicular stomatitis virus infected in human HeLa cells assessed as reduction of virus-induced cytopathogenicity at 250 uM. Format: functional, organism-based. In short, it runs like this: as §3
The test system of data set [10] is Feline coronavirus. Nature of the data set: Antiviral activity against Feline coronavirus infected in cat CRFK cells assessed as reduction of virus-induced cytopathogenicity at 250 uM. Format: functional, organism-based.
Data set [11] deals with Vero. Nature of the data set: Cytotoxicity against african green monkey Vero cells assessed as alteration of cell morphology up to 100 uM by microscopic analysis. The data set is classed as cell-based. Particulars: chlorocebus sabaeus. In short, it runs like this:
as §2

For data set [12], the system named is Punta Toro virus. The data set can be described thus: Antiviral activity against Punta Toro virus infected in african green monkey Vero cells assessed as reduction of virus-induced cytopathogenicity at 250 uM. Format: functional, organism-based. In short, it runs like this: as §1
Data set [13] has as its system Vesicular stomatitis virus. The data set can be described thus: Antiviral activity against Vesicular stomatitis virus infected in human HEL cells assessed as reduction of virus-induced cytopathogenicity at 250 uM. The data set is classed as functional, organism-based. In short, it runs like this: as §3
A short description of data set [14]: Cytotoxicity against cat CRFK cells assessed as alteration of cell morphology up to 100 uM by microscopic analysis. Format: cell-based, Felis catus. In short, it runs like this: as §2
Data set [15] concerns Human immunodeficiency virus 2. The data set can be described thus: Antiviral activity against Human immunodeficiency virus 2 ROD infected in human CEM cells assessed as reduction of virus-induced giant cell formation at 250 uM after 4 to 5 days. Format: functional, organism-based. The conditions noted are these: CCRF-CEM. An outline of the steps: (§4)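 CEM cells at 3 × 10^5 cells/mL were infected with HIV at 100 CCID50 per mL in the presence of compound dilutions. They were held 4–5 days at 37 °C in humidified CO2. Syncytium (giant cell) formation was scored microscopically, and EC50 was taken as the concentration inhibiting giant cell formation by 50%.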

The test system of data set [16] is Human immunodeficiency virus 1. Nature of the data set: Antiviral activity against Human immunodeficiency virus 1 3B infected in human CEM cells assessed as reduction of virus-induced giant cell formation at 250 uM after 4 to 5 days. The data set is classed as functional, organism-based. The conditions noted are these: CCRF-CEM. In short, it runs like this: as §4

Data set [17] has as its system Influenza A virus. The data set can be described thus: Antiviral activity against Influenza A virus H1N1 infected in dog MDCK cells assessed as reduction of virus-induced cytopathogenicity at 250 uM. Format: functional, organism-based. In short, it runs like this: as §3
For data set [18], the system named is Felid alphaherpesvirus 1. Nature of the data set: Antiviral activity against Feline herpes virus infected in cat CRFK cells assessed as reduction of virus-induced cytopathogenicity at 250 uM. The data set is classed as functional, organism-based.
The subject of data set [19] is Human alphaherpesvirus 1. Nature of the data set: Antiviral activity against thymidine kinase-deficient, ACV-resistant Herpes simplex virus 1 KOS infected in human HEL cells assessed as reduction of virus-induced cytopathogenicity at 250 uM. The data set is classed as functional, organism-based. In short, it runs like this: as §3
In data set [20] the test system is Human alphaherpesvirus 2. The data set can be described thus: Antiviral activity against Herpes simplex virus 2 G infected in human HEL cells assessed as reduction of virus-induced cytopathogenicity at 250 uM. Format: functional, organism-based. The conditions noted are these: strain G. An outline of the steps:
as §1

For data set [21], the system named is HEL. The data set can be described thus: Cytotoxicity against human HEL cells assessed as alteration of cell morphology up to 100 uM by microscopic analysis. The data set is classed as cell-based. An outline of the steps: as §2
In data set [22] the test system is Influenza B virus. The data set can be described thus: Antiviral activity against Influenza B virus infected in dog MDCK cells assessed as reduction of virus-induced cytopathogenicity at 250 uM. The data set is classed as functional, organism-based. An outline of the steps:
as §3

In data set [23] the test system is Respiratory syncytial virus. The data set can be described thus: Antiviral activity against Respiratory syncytial virus long infected in human HeLa cells assessed as reduction of virus-induced cytopathogenicity at 250 uM. The data set is classed as functional, organism-based. An outline of the steps:
as §1

Regarding `CCOP(=O)(OCC)[C@@H]1C[C@H](C(=O)Nc2ccc(C#N)cc2)ON1C` (mixture of isomers), the inhibition result in data set [1], in data set [2], in data set [3], in data set [6], in data set [7] and in [8] was “inactive” each time. For the same compound, the inhibition entry in [9], in data set [10], in [12], in [13], in data set [15] and in data set [16] was “inactive” throughout. Further, the inhibition result in data set [17], in data set [18], in [19], in [20], in data set [22] and in data set [23] was “inactive” throughout. Moreover, the Activity result in data set [4], in data set [5], in data set [11], in data set [14] and in [21] was “Non-toxic” throughout.
For `CCOP(=O)(OCC)[C@H]1C[C@H](C(=O)Nc2cccc(OC)c2)ON1C` (racemic), the inhibition entry in data set [1], in data set [2], in [3], in [6], in [7] and in data set [8] was “inactive” throughout. Moreover, the inhibition entry in [9], in [10], in data set [12], in data set [13], in data set [15] and in [16] was “inactive” throughout. Also, the inhibition result in data set [17], in data set [18], in [19], in data set [20], in data set [22] and in data set [23] was “inactive” throughout. Also, the Activity entry in data set [4], in [5], in data set [11], in [14] and in data set [21] was “Non-toxic” each time.
On to `CCOP(=O)(OCC)[C@@H]1C[C@H](C(=O)Nc2cccc(Cl)c2)ON1C` (mixture of isomers), for which the inhibition entry in data set [1], in data set [2], in data set [3], in [6], in data set [7] and in [8] was “inactive” throughout. The inhibition entry in data set [9], in data set [10], in [12], in [13], in [15] and in data set [16] was “inactive” each time. The inhibition entry in data set [17], in data set [18], in [19], in data set [20], in data set [22] and in data set [23] was “inactive” in each case. The Activity result in data set [4], in data set [5], in [11], in data set [14] and in data set [21] was “Non-toxic” throughout.
